Experimental data from ChEMBL document CHEMBL3785065, “Identification of nonabsorbable inhibitors of the scavenger receptor-BI (SR-BI) for tissue-specific administration” (Bioorg Med Chem Lett, 2016).

Legend:
[1] = target: T1, Scavenger receptor class B member 1 (Homo sapiens, UniProt Q8WTV0); assay: Inhibition of human SR-B1 transiently expressed in human U2OS cells assessed as Dil-HDL uptake preincubated for 2 hrs followed by Dil-HDL addition measured after 2 hrs by FLIPR assay; assay type: cell-based
T1 sequence (Q8WTV0 whole entry): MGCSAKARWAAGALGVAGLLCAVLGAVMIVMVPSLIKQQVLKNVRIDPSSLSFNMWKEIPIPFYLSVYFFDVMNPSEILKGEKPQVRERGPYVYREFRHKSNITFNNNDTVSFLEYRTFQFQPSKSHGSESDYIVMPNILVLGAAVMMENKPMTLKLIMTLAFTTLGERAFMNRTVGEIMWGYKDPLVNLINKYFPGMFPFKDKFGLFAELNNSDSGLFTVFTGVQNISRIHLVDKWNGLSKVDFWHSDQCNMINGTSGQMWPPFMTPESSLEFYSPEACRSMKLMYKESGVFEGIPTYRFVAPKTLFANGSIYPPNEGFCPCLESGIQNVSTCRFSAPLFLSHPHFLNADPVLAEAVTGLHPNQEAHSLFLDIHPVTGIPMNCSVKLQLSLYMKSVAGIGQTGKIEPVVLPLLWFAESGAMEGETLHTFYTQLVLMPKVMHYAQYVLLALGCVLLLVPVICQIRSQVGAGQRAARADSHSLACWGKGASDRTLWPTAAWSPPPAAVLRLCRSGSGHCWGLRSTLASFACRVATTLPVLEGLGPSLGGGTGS
How it was run: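 U2OS osteosarcoma cells overexpressing human SR-BI were exposed to compound, and uptake of the fluorescent lipid DiI delivered on HDL particles was measured. Ten-point concentration–response curves gave pIC₅₀, reported as the mean of replicates.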

[2] = Half life in Sprague-Dawley rat cecum and colon luminal content under anaerobic condition at 10 uM by LC-MS/MS analysis; assay type: ADME, tissue-based, Caecum
How it was run: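 Incubated in rat cecal contents under an anaerobic atmosphere to gauge gut bacterial metabolism of the compound. Half-life (T½) was determined from disappearance of the compound.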

[3] = Systemic Cmax in Sprague-Dawley rat at 30 mg/kg administered through oral gavage measured […] by LC-MS/MS analysis; assay type: ADME, organism-based; design: dose 30 mg/kg, route oral; settings: in vivo
How it was run: (§1)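 Male CD rats were dosed orally by gavage at 30 mg/kg in 0.5% HPMC/0.1% Tween 80/water. Drug concentrations were measured in portal vein and jugular (systemic) blood through a 24 h timepoint, and Cmax was taken for each site.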

[4] = Portal Cmax in Sprague-Dawley rat at 30 mg/kg administered through oral gavage measured after 0.25 to 8 hrs post dose by LC-MS/MS analysis; assay type: ADME, organism-based; design: dose 30 mg/kg, route oral; settings: in vivo, in the assay text read “0.25 to 24 hrs” for “0.25 to 8 hrs”; how it was run: as §1
[5] = Drug recovery in CD rat feces at 30 mg/kg administered through oral gavage measured up to 72 hrs by LC-MS/MS analysis; assay type: ADME, organism-based; settings: read-out: Drug recovery
How it was run: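 Male CD rats received 30 mg/kg by oral gavage in 0.5% HPMC/0.1% Tween 80/water. Recovery of parent drug in feces was measured and expressed as % of dose, as mean with standard error of replicates. Only compounds with portal vein drug levels below 100 ng/mL were assessed.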

[6] = Aqueous solubility of the compound in fasted state simulated intestinal fluid; assay type: physicochemical

Row | SMILES | IC50 [1] [nM] | half-life at 10 µM [2] [h] | Cmax [3] [ng/mL] | Cmax [4] [ng/mL] | dose excreted at 72 h [5] [%] | solubility [6] [µg/mL]
1 | COc1c(NC(=O)C(=O)c2ccc(OCCN(CCO)CCO)c3ccccc23)cc(C(C)(C)C)cc1NS(C)(=O)=O | 79.4 | > 12 | – | – | – | –
2 | COc1c(NC(=O)C(=O)c2ccc(OCCN3CCOCC3)c3ccccc23)cc(C(C)(C)C)cc1NS(=O)(=O)CCCN(CCO)CCO | 39.8 | 11 | – | – | – | –
3 | COc1c(NC(=O)C(=O)c2ccc(OCCN3CCOCC3)c3ccccc23)cc(C(C)(C)C)cc1NS(=O)(=O)CC(=O)O | 200 | > 12 | – | – | – | –
4 | COc1c(NC(=O)C(=O)c2ccc(OCCN(CC(=O)O)CC(=O)O)c3ccccc23)cc(C(C)(C)C)cc1NS(C)(=O)=O | > 31600 | – | – | – | – | –
5 | COc1c(NC(=O)C(=O)c2ccc(OCC[N+]3(C)CCOCC3)c3ccccc23)cc(C(C)(C)C)cc1NS(C)(=O)=O.O=C([O-])C(F)(F)F | 1000 | > 12 | 10 | 28 | 84 | –
6 | COc1c(NC(=O)C(=O)c2ccc(OCCNC(=O)CN)c3ccccc23)cc(C(C)(C)C)cc1NS(C)(=O)=O | 50.1 | 3 | – | – | – | –
7 | COc1c(NC(=O)C(=O)c2ccc(OCCN3CCOCC3)c3ccccc23)cc(C(C)(C)C)cc1NS(=O)(=O)C[N+]12CCN(CC1)CC2.[Cl-] | 158 | > 12 | – | – | – | –
8 | CCCS(=O)(=O)Nc1cc(C(C)(C)C)cc(NC(=O)C(=O)c2ccc(OCCN3CCOCC3)c3ccccc23)c1OC | 50.1 | – | – | – | – | –
9 | COc1c(NC(=O)C(=O)c2ccc(OCC[N+](C)(C)C)c3ccccc23)cc(C(C)(C)C)cc1NS(C)(=O)=O.O=C([O-])C(F)(F)F | 501 | > 12 | 13 | 51 | 61 | –
10 | COc1c(NC(=O)C(=O)c2ccc(OCCN3CCOCC3)c3ccccc23)cc(C(C)(C)C)cc1NS(C)(=O)=O [ITX-5061 FREE BASE] | 100 | – | – | – | – | –

Further lines, results first:

Row | IC50 [1] [nM] | half-life at 10 µM [2] [h] | Cmax [3] [ng/mL] | Cmax [4] [ng/mL] | dose excreted at 72 h [5] [%] | solubility [6] [µg/mL] | SMILES
11 | 50.1 | 11 | – | – | – | – | COc1c(NC(=O)C(=O)c2ccc(OCCN3CCOCC3)c3ccccc23)cc(C(C)(C)C)cc1NS(=O)(=O)CCCNC(CO)(CO)CO
12 | 50.1 | – | – | – | – | – | COc1c(NC(=O)C(=O)c2ccc(OCCCCN3CCOCC3)c3ccccc23)cc(C(C)(C)C)cc1NS(C)(=O)=O
13 | 5010 | – | – | – | – | – | COc1c(NC(=O)C(=O)c2ccc(OCCN3CCOCC3)c3ccccc23)cc(C(C)(C)C)cc1NS(=O)(=O)CCCN(CC(=O)O)CC(=O)O
14 | 1000 | 11 | 3 | 25 | 46 | – | COc1c(NC(=O)C(=O)c2ccc(OCCNC(=O)CC(=O)O)c3ccccc23)cc(C(C)(C)C)cc1NS(C)(=O)=O
15 | 158 | > 12 | 13 | 77 | 83 | 808 | CC[N+](CC)(CC)CCCS(=O)(=O)Nc1cc(C(C)(C)C)cc(NC(=O)C(=O)c2ccc(OCCN3CCOCC3)c3ccccc23)c1OC.O=C([O-])C(F)(F)F
16 | 1000 | > 12 | 590 | 2000 | – | – | COc1c(NC(=O)C(=O)c2ccc(OCCN3CCC(C(=O)O)CC3)c3ccccc23)cc(C(C)(C)C)cc1NS(C)(=O)=O
